Screens (PubChem BioAssay)
HTRA1 inhibitor = HTRA1 serine protease inhibitors, primary screen, biochemical, fluorescence polarization, HTS; Q92743; recombinant HTRA1, FP-rhodamine activity-based probe; inhibition, % at 5.96 µM; 0.5% of 340,000 active; AID 504803, 2011; in the data active = inhibition above about 36%;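 note: 0% = enzyme with DMSO and 100% = wells lacking enzyme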
Target sequence (Q92743 whole entry, looked up): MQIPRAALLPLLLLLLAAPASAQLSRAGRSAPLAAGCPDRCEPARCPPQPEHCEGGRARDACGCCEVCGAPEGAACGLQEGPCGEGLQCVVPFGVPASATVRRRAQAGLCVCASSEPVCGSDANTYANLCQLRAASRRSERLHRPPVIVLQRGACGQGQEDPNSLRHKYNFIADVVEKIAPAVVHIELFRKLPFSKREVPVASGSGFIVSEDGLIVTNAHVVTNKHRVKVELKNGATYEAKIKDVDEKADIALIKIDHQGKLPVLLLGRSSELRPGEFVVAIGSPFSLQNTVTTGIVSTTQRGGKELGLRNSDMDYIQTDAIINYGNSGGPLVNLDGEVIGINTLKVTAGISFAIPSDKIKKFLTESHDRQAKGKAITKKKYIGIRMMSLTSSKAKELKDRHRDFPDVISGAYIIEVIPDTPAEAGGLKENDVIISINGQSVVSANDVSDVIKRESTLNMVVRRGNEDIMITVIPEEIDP
PRMT1 FP inh = PRMT1 methyltransferase inhibitors, primary screen, biochemical, fluorescence polarization; inhibition, % at 2.79 µM; 1.3% of 370,000 active; recombinant PRMT1, activity-based probe fluorescence polarization; Protein arginine N-methyltransferase 1 (Homo sapiens), Q99873;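 active = inhibition above about 21% made by adding two undisclosed values, limit read from the data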
TCR-CD3 inh = inhibitors of human TCR-CD3 interaction, primary screen, biochemical, fluorescence, TAMRA-labeled TCR probe. T-cell receptor (TCR). inhibition, % at 9.4 µM. 0.37% of 360,000 active; in the data active = inhibition above about 19%;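 note: recombinant mutant TCR 2C K166C tagged with TAMRA read by polarization; 0% = receptor in buffer alone and 100% = receptor with positive control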
mABHD4 FP = ABHD4 inhibitors, primary screen, biochemical, fluorescence polarization, mouse | (Lyso)-N-acylphosphatidylethanolamine lipase (Mus musculus), Q8VD66 | 0.54% of 370,000 active | inhibition, % at 8.92 µM | purified mABHD4, FP-Rh probe fluorescence polarization | AID 720543, 2013;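 active = inhibition exceeding the mean over every tested compound plus 3 SD, cut at about 30% in these data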;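 note: 0% = plate median of compound wells and 100% = S159A mutant with DMSO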
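assay system = mABHD4 protein | compound dosing = single nominal dose of 8.92 µM, 0.89% DMSO final | read-out basis = percent inhibition of probe binding, normalized to plate controls | schedule = Enzyme–compound pre-incubation 45 min, then probe 60 min, both 25 °C | detection = fluorescence polarization, excitation 525 nm, emission 598 nm, BODIPY TMR filters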
SIAE primary = human SIAE inhibitors, primary screen, biochemical, fluorescence polarization, FP-Rh probe, 1536-well HTS; inhibition, % at 9.66 µM; Sialate O-acetylesterase (Homo sapiens), Q9HAT2; SIAE FP-Rh probe binding; AID 1053197, 2014; 0.69% of 370,000 active;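 active = inhibition above a cutoff: mean of compounds within the control limits plus 3 SD of those, cut at about 17% in these data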;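 note: 0% = plate median of compound wells and 100% = probe without SIAE protein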
PRMT1 inh conf = PRMT1 methyltransferase inhibitors, confirmation, biochemical, fluorescence polarization, triplicate; shares compounds with PRMT1 FP inh; recombinant His-PRMT1, activity-based probe fluorescence polarization; inhibition, % at 2.79 µM; 42% of 3,300 active; AID 687036, 2013;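 active = mean inhibition across replicates above the hit cutoff derived for the earlier primary screen, cut at about 22% in these data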
Active calls of the source: *; nt = no result given. Compounds with a hit are over-represented: about 2.5% of the library has one in this group of screens.

SMILES	HTRA1 inhibitor	PRMT1 FP inh	TCR-CD3 inh	mABHD4 FP	SIAE primary	PRMT1 inh conf
N#Cc1ccc2c(=O)n(-c3ccccc3)sc2c1	5.5	78.0*	4.5	3.0	10.3	95.4*
Nc1nonc1C(=O)NCCNS(=O)(=O)c1ccc(Br)cc1	-0.3	1.4	4.6	-1.3	11.0	nt
O=C(NC(=S)NC1CCSC1=O)c1ccccc1Cl (stereo not given)	1.8	26.3*	-0.9	-4.9	6.1	1.2
S=c1[nH]nc(-c2ccncc2)n1/N=C/C(Cl)=C\c1ccccc1	-0.4	34.3*	2.0	-10.8	4.5	19.4
CCOC(=O)c1c(C)[nH]c(O)c1C=Nc1ccc(C(F)(F)F)cc1	61.9*	28.8*	-4.6	11.3	5.0	14.4
COCCn1c2nc(=O)n(-c3ccccc3)c(=O)c-2nc2ccccc21	4.4	114.5*	7.0	4.7	2.7	112.7*
O=C(NC(=S)NC1CCSC1=O)c1ccc([N+](=O)[O-])cc1 (stereo not given)	5.9	10.5	3.0	1.7	7.4	nt
CN1CCN(c2ccc(S(=O)(=O)N3CCCCC3)cc2NC(=O)CSCc2ccccc2)CC1	-3.6	3.2	1.9	-3.1	10.5	nt
O=C(NCCc1ccccc1)c1ccc(=O)oc1	4.9	-1.4	-8.6	5.1	7.1	nt
CCN(CC(=O)NCc1ccc(Cl)cc1)C(=O)CN1C(=O)NC(CC)(c2ccccc2)C1=O (stereo not given)	-2.2	1.5	-3.1	2.3	0.5	nt
CCOc1ccc(C(=O)NN2C(=O)C3C4C=CC(O4)C3C2=O)cc1 (stereo not given)	3.0	53.2*	-6.4	5.5	-2.8	6.3
Cc1ccc(C(O)C(=O)c2ccco2)cc1 (stereo not given)	6.2	-0.5	-13.7	-0.9	-5.7	nt
N/C(=N\OC(=O)c1ccccc1Cl)c1cccc([N+](=O)[O-])c1	2.0	0.5	3.7	0.3	5.1	nt
Cc1cc(=O)[nH]c2cc(O)ccc12	2.0	-2.5	2.4	0.9	0.8	nt
CC(=O)NC(c1cc(Cl)c2cccnc2c1O)C1CC1 (stereo not given)	31.8	-4.9	1.0	4.2	15.7	nt
COc1cc2cc(CN(Cc3ccc4c(c3)OCO4)C(=O)c3ccco3)c(=O)[nH]c2cc1OC	3.3	44.9*	-5.5	-0.8	1.1	3.6
CCCSc1nnc(NC(=O)c2sc3nc(-c4cccs4)ccc3c2N)s1	-17.5	28.4*	-2.9	-15.9	-11.4	4.6
COC(=O)[C@@]12C[C@@H](CC(=O)N3CCCC3)C(=O)N(Cc3cccc4ccccc34)C1=CCC(C)(C)C2	nt	-1.5	6.0	-3.0	2.3	nt
Cc1ccc(/C=C/C(=O)N2CCN(c3ccc(F)cc3)CC2)o1	-0.9	-0.6	5.6	-0.5	5.4	nt
Cc1cc(N2C(=O)C3C4CC(c5ccccc5)C(C4)C3C2=O)no1 (stereo not given)	2.6	1.2	-6.7	5.9	-10.0	nt
Oc1ccc(CCc2ccccc2)c2cccnc12	nt	-7.0	nt	-2.2	7.5	nt
CCCCCCC12C(=Cc3cc4c(cc31)OCCO4)c1cc(OC)c(OC)cc1C(CC(=O)NCc1ccccc1)N2C(=O)OC (stereo not given)	nt	0.7	2.1	-6.5	-3.7	nt
Cc1cc(C)c(NC(=S)NCC2CCN(C(C)c3ccccc3)C2)c(C)c1 (stereo not given)	-2.1	41.7*	5.8	-4.7	7.3	72.4*
CN1CCN(C(=O)CCN2C(=O)/C(=C\c3ccccc3F)SC2=S)CC1	-6.1	27.5*	-44.6	-46.9	-6.2	6.3
Cc1ccc(-c2nc3cnccn3c2Nc2ccccc2)o1	3.9	66.8*	6.2	12.4	5.8	9.2
SMILES	HTRA1 inhibitor	PRMT1 FP inh	TCR-CD3 inh	mABHD4 FP	SIAE primary	PRMT1 inh conf
FC(F)(F)c1ccccc1NC(=S)OCCN1CCCC12CCC(c1ccccc1)CC2 (stereo not given)	nt	41.7*	nt	9.7	1.9	24.7*
NC(=S)N/N=C/c1ccccc1	5.5	2.7	1.1	6.8	6.2	nt
O=C1Nc2ccccc2/C1=C/c1ccccc1F	1.0	1.4	2.5	-5.2	-5.2	nt
O=S1(=O)c2c(NCc3ccco3)cccc2Oc2ccccc2CN1Cc1cn(Cc2ccc(F)cc2)nn1	nt	4.8	nt	-6.5	6.8	nt
N#Cc1ccc(-c2ccccc2)nc1SCC(=O)c1cc2ccccc2oc1=O	-45.4	34.5*	-4.8	-18.5	-25.9	8.0
O=C(NNC(=O)c1cccs1)c1ccc(Cl)c(S(=O)(=O)N2CCCC2)c1	-0.8	-1.1	-0.9	-3.6	7.2	nt
CCN(CC)Cc1c(O)ccc2c1O/C(=C\C=C\c1ccccc1)C2=O	0.1	19.3	7.8	2.8	-4.9	nt
O=C(CC1SC(N2CCCC2)=NC1=O)Nc1ccc(C(=O)NCCOc2ccccc2F)cc1 (stereo not given)	-8.3	-2.7	3.4	-1.7	-2.5	nt
COc1ccc(NC(=O)NS(=O)(=O)c2ccc(C)cc2)cn1	2.3	104.5*	-4.1	11.2	1.9	9.8
CC1(C)Cc2c(c(N3CCOCC3)nc3sc(C(=O)Nc4ccc(Cl)cc4)c(N)c23)CO1	-4.4	52.9*	-11.2	-13.7	-4.2	0.7
Cc1ccc(Nc2c(-c3ccc(C)o3)nc3cnccn23)cc1	0.6	57.8*	-8.6	9.2	10.3	10.0
COc1cccc(N(C)C(=O)[C@@H](C2CC2)[C@@H](O)c2ccc3ccccc3c2)c1	nt	-1.1	nt	-0.9	3.1	nt
Cc1ccc(-c2nc3cnccn3c2Nc2ccc3c(c2)OCO3)o1	8.5	25.9*	-0.7	12.2	0.5	1.6
CCCCNC(=O)c1nc(C2CCN(S(=O)(=O)c3ccc(OC(F)(F)F)cc3)CC2)oc1-c1ccccc1	nt	1.5	7.4	2.5	-0.2	nt
CCOC(=O)c1sc2nc(-c3ccco3)c3c(c2c1N)CC(C)(C)OC3	1.5	41.4*	1.3	20.3	2.8	43.2*
Cc1cc2cc(CNC(=O)Cc3ccc([N+](=O)[O-])cc3)ccc2n1C	29.0	-3.5	4.6	2.0	-1.1	nt
O=C(NNS(=O)(=O)c1ccccc1)C1CCN(S(=O)(=O)c2ccccc2)CC1	2.3	1.2	-3.4	3.2	-1.1	nt
COc1ccc(C(=O)Oc2ccc(C(=S)N3CCOCC3)cc2)cc1	-8.3	57.2*	7.8	-5.6	-10.5	2.0
